In ChEMBL document CHEMBL1123129, “Hypolipidemic activity of indan-1,3-dione derivatives in rodents” (J Med Chem, 1985):

Legend:
[1] = tested on: Rattus norvegicus; assay: Compound was evaluated for the hypolipidemic activity at 20 mg/kg per day orally for 14 days on cholesterol content in rat HDL; assay type: functional; details: route oral
Procedure, shortened: (§1)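 Male Sprague–Dawley rats (~300 g) were dosed orally each day. Blood was drawn from the abdominal vein. Lipoprotein fractions (chylomicron, VLDL, LDL, HDL) were separated by the Hatch–Lees and Havel methods. Each fraction was assayed for cholesterol, triglyceride (enzymatic kit), neutral lipids, phospholipids and Lowry protein. Values are % of 1% CMC vehicle control, N = 6.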

[2] = target: Acetyl-CoA carboxylase 1 (Mus musculus) (UniProt Q5SWU9); assay: In Vivo effect for the hypolipidemic activity on Acetyl-CoA carboxylase in CF1 mice after 16 days administered orally at a dose of 20 mg/kg; assay type: functional, organism-based; design: dose 20 mg/kg
Procedure, shortened: (§2)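 CF1 male mice are dosed orally at 10–60 mg/kg per day for 16 days, with 1% CMC as the control vehicle. Liver is homogenized at 10% in 0.25 M sucrose + 0.001 M EDTA, pH 7.2. Enzymes are assayed by literature methods, with Lowry protein. Activity is given as % of control (X ± SD, N = 6), with p from Student's t test.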

[3] = tested on: Mus musculus; assay: Compound was evaluated for the hypolipidemic activity in CF1 male mice at a dose of 10 mg/kg orally for Serum cholesterol at 9th day.; assay type: functional; details: route oral
Procedure, shortened: (§3)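 CF1 male mice received the agent orally in 1% CMC at 10–60 mg/kg per day. Tail-vein blood was taken on days 9 and 16. Serum cholesterol was measured by modified Liebermann–Burchard on duplicate 25-µL samples, and serum triglyceride on day 16 in duplicate 50-µL samples. Values are % of vehicle control, mean ± SD, N = 6; Student's t test.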

[4] = tested on: Mus musculus; assay: In Vivo effect for the hypolipidemic activity on Acetyl-CoA carboxylase in CF1 mice after 16 days administered orally at a dose of 10 mg/kg; assay type: functional; details: route oral; procedure, shortened: as §2
[5] = tested on: Mus musculus; assay: In Vivo effect for the hypolipidemic activity on Hepatic lipoprotein lipase in CF1 mice after 16 days administered orally at a dose of 40 mg/kg; assay type: functional; details: route oral; procedure, shortened: as §2
[6] = tested on: Rattus norvegicus; assay: Compound was evaluated for the hypolipidemic activity at 20 mg/kg per day orally for 14 days on cholesterol content in rat small intestine.; assay type: functional; details: route oral
Procedure, shortened: (§4)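 Male Sprague–Dawley rats were dosed orally for 14 days. Liver, small intestine and a 24-h fecal collection were lipid-extracted. Extracts were assayed for cholesterol (modified Liebermann–Burchard), triglyceride (enzymatic kit), neutral lipids, phospholipids and protein. Values are % of 1% CMC vehicle control, mean ± SD, N = 6.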

[7] = tested on: Mus musculus; assay: Compound was evaluated for the hypolipidemic activity in CF1 male mice at a dose of 20 mg/kg orally for Serum cholesterol at 9th day; assay type: functional; details: route oral; procedure, shortened: as §3
[8] = tested on: Rattus norvegicus; assay: Compound was evaluated for the hypolipidemic activity at 20 mg/kg per day orally for 14 days on lipid content in rat liver; assay type: functional; details: route oral; procedure, shortened: as §4
[9] = tested on: Rattus norvegicus; assay: Compound was evaluated for the hypolipidemic activity at 20 mg/kg per day orally for 14 days on triglycerides content in rat LDL; assay type: functional; details: route oral; procedure, shortened: as §1
[10] = tested on: Rattus norvegicus; assay: Compound was evaluated for the hypolipidemic activity at 20 mg/kg per day orally for 14 days on protein content in rat HDL; assay type: functional; details: route oral; procedure, shortened: as §1
[11] = species on record: Mus musculus; assay: In Vitro evaluation for the CF1 liver enzyme activity on phosphatidate phosphohydrolase at concentration 100 uM
Procedure, shortened: (§5)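 Mouse liver enzymes assayed in vitro on 10% homogenates of CF1 male mouse liver, with test drug added at 50–200 μM. Each enzyme follows a published procedure. Protein is measured by Lowry. Activity is given as % of untreated control (X ± SD, N = 6).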

[12] = target: Acetyl-CoA carboxylase 1 (Mus musculus) (UniProt Q5SWU9); assay: In Vitro evaluation for the CF1 liver enzyme activity on Acetyl-CoA carboxylase at concentration 200 uM
Procedure, shortened: (§6)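 Liver was taken from CF1 male mice and made into 10% homogenates, which were incubated with test compound at 50, 100 or 200 µM. Each enzyme was assayed by its literature method, and protein was measured by Lowry. N = 6. Activity is expressed as % of untreated control ± SD.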

[13] = target: Cholesterol 7-alpha-hydroxylase (Cytochrome P450 7A1) (Mus musculus, UniProt Q64505); assay: In vivo effect on Cholesterol 7-alpha-hydroxylase activity in CF1 mice after 16 days at 40 mg/kg oral dose; assay type: functional, organism-based; design: dose 40 mg/kg, route oral; details: read-out: Control; procedure, shortened: as §2
[14] = target: T1, ATP-citrate synthase (Mus musculus) (UniProt Q91V92); assay: In Vitro evaluation for the CF1 liver enzyme activity on ATP-dependent citrate exchange at concentration 50 uM; procedure, shortened: as §6
T1 sequence (whole entry): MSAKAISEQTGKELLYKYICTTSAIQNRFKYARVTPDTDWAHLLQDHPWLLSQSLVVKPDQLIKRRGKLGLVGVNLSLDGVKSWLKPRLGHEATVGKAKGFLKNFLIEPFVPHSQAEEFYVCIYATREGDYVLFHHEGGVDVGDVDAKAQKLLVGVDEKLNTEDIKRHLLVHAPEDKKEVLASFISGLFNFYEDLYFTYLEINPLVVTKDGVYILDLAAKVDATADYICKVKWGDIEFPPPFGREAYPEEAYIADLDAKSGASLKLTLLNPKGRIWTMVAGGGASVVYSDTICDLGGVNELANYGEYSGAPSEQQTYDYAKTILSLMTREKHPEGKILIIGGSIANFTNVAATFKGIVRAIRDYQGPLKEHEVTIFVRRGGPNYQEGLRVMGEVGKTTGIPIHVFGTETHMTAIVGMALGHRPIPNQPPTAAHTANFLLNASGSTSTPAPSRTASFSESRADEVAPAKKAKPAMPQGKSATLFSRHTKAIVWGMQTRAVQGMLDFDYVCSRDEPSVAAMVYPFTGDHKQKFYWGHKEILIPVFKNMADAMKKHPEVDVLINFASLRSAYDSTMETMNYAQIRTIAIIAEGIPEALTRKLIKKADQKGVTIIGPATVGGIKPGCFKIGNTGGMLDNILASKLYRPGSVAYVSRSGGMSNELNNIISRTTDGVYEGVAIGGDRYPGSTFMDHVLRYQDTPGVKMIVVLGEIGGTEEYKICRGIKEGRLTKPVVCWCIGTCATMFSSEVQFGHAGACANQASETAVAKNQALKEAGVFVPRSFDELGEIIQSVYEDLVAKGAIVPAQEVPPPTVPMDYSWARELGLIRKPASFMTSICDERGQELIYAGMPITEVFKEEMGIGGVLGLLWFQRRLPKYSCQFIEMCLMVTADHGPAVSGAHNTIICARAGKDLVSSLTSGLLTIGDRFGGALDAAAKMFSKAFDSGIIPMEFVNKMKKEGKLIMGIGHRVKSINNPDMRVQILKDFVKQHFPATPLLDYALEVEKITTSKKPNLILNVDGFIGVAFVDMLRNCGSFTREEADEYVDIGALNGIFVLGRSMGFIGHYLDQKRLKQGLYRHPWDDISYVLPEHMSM

[15] = target: Acetyl-coenzyme A synthetase, cytoplasmic (Mus musculus) (UniProt Q9QXG4); assay: In Vivo effect for the hypolipidemic activity on Acetyl-coenzyme A synthetase in CF1 mice after 16 days of oral administration at a dose of 20 mg/kg; assay type: functional, organism-based; design: dose 20 mg/kg; procedure, shortened: as §2
[16] = tested on: Rattus norvegicus; assay: Compound was evaluated for the hypolipidemic activity at 20 mg/kg per day orally for 14 days on phospholipids content in rat LDL; assay type: functional; details: route oral; procedure, shortened: as §1
[17] = species on record: Mus musculus; assay: In Vitro evaluation for the CF1 liver enzyme activity on Mitochondrial citrate exchange at concentration 100 uM; assay type: functional; procedure, shortened: as §5
[18] = tested on: Mus musculus; assay: Compound was evaluated for the hypolipidemic activity in CF1 male mice at a dose of 20 mg/kg orally for Serum cholesterol at 16th day; assay type: functional; details: route oral; procedure, shortened: as §3

Acetyl-coenzyme A synthetase, cytoplasmic (Mus musculus), sequence (Q9QXG4 whole entry): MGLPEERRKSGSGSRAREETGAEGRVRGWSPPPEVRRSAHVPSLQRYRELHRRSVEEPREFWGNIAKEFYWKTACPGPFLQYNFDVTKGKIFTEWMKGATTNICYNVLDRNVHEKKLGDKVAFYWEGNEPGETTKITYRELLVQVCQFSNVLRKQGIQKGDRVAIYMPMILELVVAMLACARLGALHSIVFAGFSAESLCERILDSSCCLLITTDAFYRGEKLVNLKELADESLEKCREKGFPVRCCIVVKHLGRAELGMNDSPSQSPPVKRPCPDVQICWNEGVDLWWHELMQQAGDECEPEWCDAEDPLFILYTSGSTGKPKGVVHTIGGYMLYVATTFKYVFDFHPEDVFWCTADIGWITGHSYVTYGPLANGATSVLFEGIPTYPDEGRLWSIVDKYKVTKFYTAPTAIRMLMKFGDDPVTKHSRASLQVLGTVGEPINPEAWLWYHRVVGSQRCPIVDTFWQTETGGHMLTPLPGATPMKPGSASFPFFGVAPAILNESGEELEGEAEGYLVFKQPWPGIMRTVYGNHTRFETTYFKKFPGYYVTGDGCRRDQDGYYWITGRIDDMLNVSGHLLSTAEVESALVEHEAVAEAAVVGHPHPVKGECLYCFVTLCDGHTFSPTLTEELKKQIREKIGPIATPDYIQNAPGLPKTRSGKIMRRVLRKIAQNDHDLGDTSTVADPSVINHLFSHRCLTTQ
Cholesterol 7-alpha-hydroxylase (Cytochrome P450 7A1), sequence (Q64505 whole entry): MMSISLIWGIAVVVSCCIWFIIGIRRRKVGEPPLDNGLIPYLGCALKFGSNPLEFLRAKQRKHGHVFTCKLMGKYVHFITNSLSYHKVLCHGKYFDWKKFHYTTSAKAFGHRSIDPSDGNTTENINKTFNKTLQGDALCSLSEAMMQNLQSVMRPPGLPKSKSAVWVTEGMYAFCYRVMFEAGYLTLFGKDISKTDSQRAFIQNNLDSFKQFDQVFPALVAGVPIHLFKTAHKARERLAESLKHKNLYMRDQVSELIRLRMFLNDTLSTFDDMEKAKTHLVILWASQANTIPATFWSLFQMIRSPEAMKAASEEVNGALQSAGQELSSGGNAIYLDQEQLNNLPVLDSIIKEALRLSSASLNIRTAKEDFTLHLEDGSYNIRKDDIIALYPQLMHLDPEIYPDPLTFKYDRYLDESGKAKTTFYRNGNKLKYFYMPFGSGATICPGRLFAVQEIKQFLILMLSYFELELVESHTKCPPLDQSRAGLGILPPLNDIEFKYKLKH

Structure (SMILES): COc1ccc(C2C(=O)c3ccccc3C2=O)cc1 [ANISINDIONE]
- Control [1]: 216%
- Control [2]: 107%
- Control [3]: 82%
- Control [4]: 89%
- Control [5]: 89%
- Control [6]: 87%
- Control [7]: 67%
- Control [8]: 98%
- Control [9]: 40%
- Control [10]: 107%
- Control [11]: 29%
- Control [12]: 67%
- activity at 384 h [13]: 55%
- Control [14]: 72%
- Control [15]: 72%
- Control [16]: 204%
- Control [17]: 38%
- Control [18]: 62%
